Source: ChEMBL document CHEMBL1145471, “Small molecule regulators of autophagy identified by an image-based high-throughput screen” (Proc Natl Acad Sci U S A, 2007)
The source made the active and inactive calls. No cut-off for these calls is given here.

Experiments:
H4 [1] = test: Increase in long-lived protein degradation in human H4 cells after 1 hr relative to control; type: functional; design: concentration or dose not given beside the values
H4 [2] = test: Induction of light chain 3-GFP level in human H4 cells at 7.0 uM after 24 hrs by high throughput fluorescence microscopy relative to control; type: functional
How it was run: (§1)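 H4 cells stably expressing LC3-GFP, grown in DMEM with 10% FBS, penicillin/streptomycin and 2 mM L-glutamine at 37°C, 5% CO2. Cells were seeded in 96-well plates and exposed to library compounds at 3–12 μM for 24 h, then fixed in 4% paraformaldehyde and stained with 3 μg/ml DAPI. LC3-GFP spot number, size and intensity were measured by high-throughput fluorescence microscopy and expressed relative to DMSO. Triplicates, mean ± SD.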

H4 [3] = test: Effect on FYVE-RFP+ vesicle intensity per cell in human H4 cells after 2 hrs relative to control; type: functional; design: concentration or dose not given beside the values
How it was run: (§2)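 H4 cells stably expressing FYVE-RFP (H4-FYVE), grown in DMEM with 10% FBS, penicillin/streptomycin and 2 mM L-glutamine at 37°C, 5% CO2, seeded in 96-well plates and exposed to compound. Fixed in 4% paraformaldehyde, nuclei stained with 3 μg/ml DAPI, FYVE-RFP+ vesicles quantified by high-throughput fluorescence microscopy against DMSO control. Triplicate wells, mean ± SD.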

H4 [4] = test: Effect on FYVE-RFP+ vesicle intensity per cell in human H4 cells after 4 hrs relative to control; type: functional; design: concentration or dose not given beside the values; how it was run: as §2
H4 [5] = test: Increase in long-lived protein degradation in human H4 cells after 24 hrs relative to control; type: functional; design: concentration or dose not given beside the values
H4 [6] = test: Increase in light chain 3-GFP+ autophagosome vesicle area per cell in human H4 cells at 7.0 uM after 24 hrs by high throughput fluorescence microscopy relative to control; type: functional
How it was run: (§3)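 H4 cells stably expressing LC3-GFP, seeded in 96-well plates and exposed to compound for 24 h; screening concentrations were 3–12 μM, with rapamycin 0.22 μM and bafilomycin A1 0.40 μM. Cells fixed in 4% paraformaldehyde and stained with 3 μg/ml DAPI. Number, size and intensity of LC3-GFP spots measured by high-throughput fluorescence microscopy and expressed as percent of DMSO-treated wells. Rapamycin was the positive control. Triplicate wells, mean ± SD; experiments repeated three times.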

H4 [7] = test: Increase in long-lived protein degradation in human H4 cells after 4 hrs relative to control; type: functional; design: concentration or dose not given beside the values
H4 [8] = test: Increase in long-lived protein degradation in human H4 cells after 2 hrs relative to control; type: functional; design: concentration or dose not given beside the values
H4 [9] = test: Increase in light chain 3-GFP+ autophagosome vesicle number per cell in human H4 cells at 7.0 uM after 24 hrs by high throughput fluorescence microscopy relative to control; type: functional
How it was run: (§4)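 H4 cells stably expressing LC3-GFP were grown in DMEM with 10% FBS and 2 mM L-glutamine at 37°C, 5% CO2. They were exposed to each compound for 24 h, with DMSO as negative and rapamycin as positive control. Cells were then fixed in 4% paraformaldehyde and stained with 3 μg/ml DAPI. High-throughput fluorescence imaging scored LC3-GFP spot number, size and intensity, expressed relative to DMSO. Mean ± SD of triplicates; experiments repeated three times.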

H4 [10] = test: Increase in light chain 3-GFP+ autophagosome vesicle intensity per cell in human H4 cells at 7.0 uM after 24 hrs by high throughput fluorescence microscopy relative to control; type: functional; how it was run: as §4
H4 [11] = test: Effect on FYVE-RFP+ vesicle intensity per cell in human H4 cells after 8 hrs relative to control; type: functional; design: concentration or dose not given beside the values; how it was run: as §2
H4 [12] = test: Induction of light chain 3-GFP level in human H4 cells at 3.7 uM after 24 hrs by high throughput fluorescence microscopy relative to control; type: functional; how it was run: as §1
H4 [13] = test: Increase in light chain 3-GFP+ autophagosome vesicle intensity per cell in human H4 cells at 3.7 uM after 24 hrs by high throughput fluorescence microscopy relative to control; type: functional; how it was run: as §3
[14] = molecular target: Serine/threonine-protein kinase mTOR (Homo sapiens, UniProt P42345); test: Effect on mTOR phosphorylation in human H4 cells at 3.7 uM after 4 hrs; type: cell-based
How it was run: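 H4 cells exposed to compound for 4 h. Lysates analysed by Western blot with anti-phospho and anti-total mTOR antibodies, with actin as loading control. Rapamycin served as reference.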

H4 [15] = test: Increase in light chain 3-GFP+ autophagosome vesicle area per cell in human H4 cells at 3.7 uM after 24 hrs by high throughput fluorescence microscopy relative to control; type: functional; how it was run: as §3
H4 [16] = test: Increase in light chain 3-GFP+ autophagosome vesicle number per cell in human H4 cells at 3.7 uM after 24 hrs by high throughput fluorescence microscopy relative to control; type: functional; how it was run: as §4
H4 [17] = test: Reduction of poly(Q) level in human H4 cells expressing EGFP-Q79-HA after 24 hrs; type: functional, cell-based
How it was run: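 H4 cells were transiently transfected with an EGFP-Q79-HA expression vector. The medium was replaced 6 h after transfection and compounds were added. Poly(Q) was detected with anti-HA antibody.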

H4 [18] = test: Increase in ratio of light chain 3 subunit 2 to light chain 3 subunit 1 in human H4 cells at 3.7 uM after 4 hrs by Western blot; type: functional, cell-based
How it was run: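 H4 cells were treated with each compound for 4 h, then lysed. Lysates were immunoblotted with anti-LC3 antibody, with actin as loading control. LC3II and LC3I bands were compared as an LC3II/LC3I ratio.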

H4 [19] = test: Increase in light chain 3-GFP+ autophagosome vesicle intensity per cell in human H4 cells at 7.7 uM after 24 hrs by high throughput fluorescence microscopy relative to control; type: functional
How it was run: (§5)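 H4 cells stably expressing LC3-GFP, seeded in 96-well plates and exposed to compound for 24 h; fixed in 4% paraformaldehyde, nuclei stained with 3 μg/ml DAPI. Automated fluorescence microscopy scored number, size and intensity of LC3-GFP spots; values expressed relative to DMSO-treated wells, rapamycin positive control. Triplicate wells, mean ± SD; experiments repeated three times.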

H4 [20] = test: Increase in light chain 3-GFP+ autophagosome vesicle number per cell in human H4 cells at 7.7 uM after 24 hrs by high throughput fluorescence microscopy relative to control; type: functional
How it was run: (§6)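 H4 cells stably expressing LC3-GFP, kept in DMEM/10% FBS at 37°C, 5% CO2, were seeded in 96-well plates and exposed to compound for 24 h. Cells were then fixed in 4% paraformaldehyde and stained with 3 μg/ml DAPI. Automated fluorescence microscopy scored the number, size and intensity of LC3-GFP spots. Values are percent of DMSO wells, in triplicate, mean ± SD. Rapamycin served as positive control.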

H4 [21] = test: Increase in light chain 3-GFP+ autophagosome vesicle area per cell in human H4 cells at 7.7 uM after 24 hrs by high throughput fluorescence microscopy relative to control; type: functional; how it was run: as §5
H4 [22] = test: Induction of light chain 3-GFP level in human H4 cells at 7.7 uM after 24 hrs by high throughput fluorescence microscopy relative to control; type: functional; how it was run: as §6

Question: How did the Activity (H4 [1]) turn out when `COC(=O)C1=C(C)NC(C)=C([N+](=O)[O-])C1c1ccccc1C(F)(F)F` (stereo unspecified) was run?
Answer: 104.43%

Question: What about the Activity (H4 [2]) of the same molecule?
Answer: 134.45%

Question: And the Activity (H4 [3])?
Answer: 110.18%

Question: What about the Activity (H4 [4]) of the same molecule?
Answer: 57.79%

Question: What about the Activity (H4 [5]) of the same molecule?
Answer: 102.15%

Question: And the Activity (H4 [6])?
Answer: 165.46%

Question: And the Activity (H4 [7])?
Answer: 115.35%

Question: What about the Activity (H4 [8]) of the same molecule?
Answer: 115.5%

Question: What about the Activity (H4 [9]) of the same molecule?
Answer: 146.82%

Question: And the Activity (H4 [10])?
Answer: 181.32%

Question: What about the Activity (H4 [11]) of the same molecule?
Answer: 79.7%

Question: Which Activity (H4 [1]) does the source give for `CCCCc1oc2ccccc2c1C(=O)c1cc(I)c(OCCN(CC)CC)c(I)c1` [AMIODARONE] here?
Answer: 101.32%

Question: And the Activity (H4 [3])?
Answer: 92.5%

Question: What about the Activity (H4 [4]) of the same molecule?
Answer: 89.23%

Question: What about the Activity (H4 [12]) of the same molecule?
Answer: 138.5%

Question: And the Activity (H4 [13])?
Answer: 327.25%

Question: What about the Activity [14] of the same molecule?
Answer: inactive

Question: And the Activity (H4 [5])?
Answer: 116.73%

Question: What about the Activity (H4 [15]) of the same molecule?
Answer: 236.64%

Question: What about the Activity (H4 [7]) of the same molecule?
Answer: 110.75%

Question: And the Activity (H4 [8])?
Answer: 122.42%

Question: What about the Activity (H4 [11]) of the same molecule?
Answer: 83.45%

Question: What about the Activity (H4 [16]) of the same molecule?
Answer: 189.25%

Question: What about the Activity (H4 [17]) of the same molecule?
Answer: Dose-dependent effect

Question: What about the Activity (H4 [18]) of the same molecule?
Answer: Active

Question: Which results are given for `CN1CCN(C2=Nc3cc(Cl)ccc3Nc3ccccc32)CC1` [CLOZAPINE]?
Answer: Activity (H4 [19]): 350.13%; Activity (H4 [1]): 115.64%; Activity (H4 [3]): 64.04%; Activity (H4 [4]): 74.79%; Activity (H4 [20]): 216.53%; Activity (H4 [21]): 275.5%; Activity (H4 [5]): 119.5%; Activity (H4 [7]): 11.93%; Activity (H4 [8]): 125.71%; Activity (H4 [11]): 78.38%; Activity (H4 [22]): 139.18%
